How the values were obtained:
MpPR10.5 protein [1] = molecular target: T1, MpPR10.5 protein (Marchantia polymorpha, UniProt A0A2R6WRE7); experiment: Intrinsic tryptophan fluorescence binding assay
T1 sequence (A0A2R6WRE7 1-149): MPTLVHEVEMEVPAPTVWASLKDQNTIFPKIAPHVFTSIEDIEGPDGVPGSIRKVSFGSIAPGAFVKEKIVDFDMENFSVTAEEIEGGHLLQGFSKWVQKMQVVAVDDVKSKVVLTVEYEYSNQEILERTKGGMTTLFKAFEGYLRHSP
In short: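 His-SUMO-tagged PR10 protein, expressed in E. coli Rosetta-Gami 2 and purified by IMAC and size exclusion, used at 1.1 μM in 20 mM Tris pH 8.5, 200 mM NaCl. DMSO stocks of test compound at eight levels (0–20 mM or 0–4 mM) were diluted 10× in buffer and added. Incubated 5 min at 22°C. Excitation 280 nm, emission 340 nm. Six replicates; buffer controls subtracted. |ΔF|/F0 versus concentration was fitted to a one-site specific binding model to give Kd.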

MpPR10.5 protein [2] = molecular target: T1, MpPR10.5 protein; experiment: Naringenin chalcone oxidation assay; format: physicochemical; settings: pH 7.5, 30 min
In short: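 Run in 20 mM Tris pH 7.5 or 8.5 with 200 mM NaCl, either as buffer alone or with 15 μM His-SUMO-tagged PR10 protein. A blank was recorded first. Test compound was added from a 1.4 mM DMSO stock to 10 μM final. UV–Vis spectra (190–840 nm, 1 cm path) were taken every 1 min for 30 min, following the 377 and 322 nm peaks.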

Structure (SMILES) | affinity for MpPR10.5 (in words) (MpPR10.5 protein [1]) | Kd (MpPR10.5 protein [1]; Kd (dissociation constant), His-SUMO-MpPR10.5 fusion protein, 20 mM Tris pH 8.5, 200 mM NaCl, 22°C, nd = not detected) [µM] | stability under the experimental conditions (absorption peak at 322 nm) (MpPR10.5 protein [2])
O=C(CCc1ccc(O)cc1)c1c(O)cc(O)cc1O [Phloretin] | high affinity |  | 
O=C(O)/C=C/c1ccccc1 [Cinnamic acid] | very low affinity | > 119 | 
O=C1C[C@@H](c2ccc(O)cc2)Oc2cc(O)cc(O)c21 [Naringenin] |  |  | remained completely stable
O=C(/C=C/c1ccc(O)cc1)c1ccc(O)cc1O [Isoliquiritigenin] | high affinity |  | 
O=C(O)C=Cc1ccc(O)cc1 [p-Coumaric acid] | no affinity |  | 
O=C(/C=C/c1ccc(O)c(O)c1)c1ccc(O)cc1O [Butein] | high affinity |  | 
